Active and inactive are the calls of the source. The rule behind the calls is not given here.
Legend:
[1] = target: Carbonic anhydrase 9 (Homo sapiens, UniProt Q16790); assay: Inhibition of human carbonic anhydrase 9 assessed as inhibition constant incubated for 15 mins prior to testing by phenol red based stopped-flow CO2 hydration assay
[2] = system: hTERT-BJ; assay: Cytotoxicity against human TERT-Bj-5ta cells assessed as reduction in cell viability at 300 uM measured after 24 hrs under CoCl2- induced hypoxic condition by MTT assay relative to control; type: cell-based
[3] = system: U-87 MG; assay: Antiproliferative activity against human U-87 MG cells assessed as cell growth inhibition at 30 to 100 uM measured after 24 hrs under CoCl2-induced hypoxic condition by MTT assay; type: functional, cell-based; conditions: U-87MG ATCC, dose 30-100 µM
[4] = system: A-431; assay: Antiproliferative activity against human A-431 cells assessed as reduction in cell viability measured after 72 hrs by MTT assay; conditions: A-431, 72 h
[5] = Antiproliferative activity against human WI-26 AV4 cells assessed as reduction in cell viability measured after 24 hrs by MTT assay; conditions: WI-26 AV4, 24 h
[6] = system: A-431; assay: Antiproliferative activity against human A-431 cells assessed as cell survival rate at 300 uM measured after 24 hrs under CoCl2-induced hypoxic condition by MTT assay relative to control; type: functional; conditions: read-out: Survival
Method in brief: (§1)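 MTT end-point assay. MTT (5 mg/mL in PBS) added for 4 h, formazan dissolved in DMSO, absorbance read at 560 nm. Viability given as % of untreated control (100%); mean ± SEM of three experiments.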

[7] = system: A-431; assay: Antiproliferative activity against human A-431 cells assessed as reduction in cell viability measured after 24 hrs by MTT assay; conditions: A-431, 24 h
[8] = system: RT-4; assay: Antiproliferative activity against human RT-4 cells assessed as cell survival rate at 300 uM measured after 24 hrs under CoCl2-induced hypoxic condition by MTT assay relative to control; type: functional; conditions: read-out: Survival; method in brief: as §1
[9] = Antiproliferative activity against human WI-26 AV4 cells assessed as reduction in cell viability measured after 72 hrs by MTT assay; conditions: WI26VA4, 72 h
[10] = system: A-431; assay: Antiproliferative activity against human A-431 cells assessed as reduction in cell viability measured after 48 hrs by MTT assay; conditions: A-431, 48 h
[11] = Antiproliferative activity against human WI-26 AV4 cells assessed as reduction in cell viability measured after 48 hrs by MTT assay; conditions: WI-26 AV4, 48 h
[12] = system: hTERT-BJ; assay: Cytotoxicity against human TERT-Bj-5ta cells assessed as reduction in cell viability at measured after 24 hrs under CoCl2- induced hypoxic condition by MTT assay; type: cell-based
[13] = system: U-87 MG; assay: Antiproliferative activity against human U-87 MG cells assessed as cell survival rate at 300 uM measured after 24 hrs under CoCl2-induced hypoxic condition by MTT assay relative to control; type: functional, U-87MG ATCC; conditions: read-out: Survival; method in brief: as §1
[14] = system: A-431; assay: Induction of apoptosis in human A-431 cells assessed as late apoptotic cells at 25 uM incubated for 24 hrs by annexin-V/FITC and propidium iodide based staining based flow cytometry (Rvb= 3.06 %); type: functional
[15] = system: A-431; assay: Induction of apoptosis in human A-431 cells assessed as early apoptotic cells at 25 uM incubated for 24 hrs by annexin-V/FITC and propidium iodide based staining based flow cytometry (Rvb= 6.10 %); type: functional
[16] = system: A-431; assay: Induction of apoptosis in human A-431 cells assessed as dead cells at 15 uM incubated for 24 hrs by annexin-V/FITC and propidium iodide based staining based flow cytometry (Rvb= 0.14 %); type: functional
[17] = system: A-431; assay: Induction of apoptosis in human A-431 cells assessed as dead cells at 20 uM incubated for 24 hrs by annexin-V/FITC and propidium iodide based staining based flow cytometry (Rvb= 0.14 %); type: functional
[18] = system: A-431; assay: Induction of apoptosis in human A-431 cells assessed as dead cells at 10 uM incubated for 24 hrs by annexin-V/FITC and propidium iodide based staining based flow cytometry (Rvb= 0.14 %); type: functional
[19] = system: A-431; assay: Antiproliferative activity against human A-431 cells assessed as cell survival rate at 100 uM measured after 24 hrs under CoCl2-induced hypoxic condition by MTT assay relative to control; type: functional; conditions: read-out: Survival; method in brief: as §1
[20] = system: A-431; assay: Induction of apoptosis in human A-431 cells assessed as viable cells at 10 uM incubated for 24 hrs by annexin-V/FITC and propidium iodide based staining based flow cytometry (Rvb= 90.70 %); type: functional; conditions: read-out: Activity
[21] = system: A-431; assay: Induction of apoptosis in human A-431 cells assessed as dead cells at 5 uM incubated for 24 hrs by annexin-V/FITC and propidium iodide based staining based flow cytometry (Rvb= 0.14 %); type: functional
[22] = system: A-431; assay: Induction of apoptosis in human A-431 cells assessed as dead cells at 25 uM incubated for 24 hrs by annexin-V/FITC and propidium iodide based staining based flow cytometry (Rvb= 0.14 %); type: functional
[23] = system: A-431; assay: Induction of apoptosis in human A-431 cells assessed as early apoptotic cells at 10 uM incubated for 24 hrs by annexin-V/FITC and propidium iodide based staining based flow cytometry (Rvb= 6.10 %); type: functional
[24] = system: A-431; assay: Induction of apoptosis in human A-431 cells assessed as viable cells at 25 uM incubated for 24 hrs by annexin-V/FITC and propidium iodide based staining based flow cytometry (Rvb= 90.70 %); type: functional; conditions: read-out: Activity
[25] = system: A-431; assay: Induction of apoptosis in human A-431 cells assessed as activation of caspase 3/7 measured after 24 hrs by CellEvent caspase 3/7 green detection reagent based assay; type: functional, cell-based
Method in brief: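 Subconfluent cells in 6-well plates exposed to compound (5–25) for 24 h at 37 °C, 5% CO₂. Cells washed in PBS and resuspended at 1 × 10^6/mL. CellEvent caspase-3/7 green reagent added at 4 final, incubated 30 min at 37 °C, then analysed by flow cytometry within 20 min.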

[26] = system: A-431; assay: Induction of apoptosis in human A-431 cells assessed as early apoptotic cells at 20 uM incubated for 24 hrs by annexin-V/FITC and propidium iodide based staining based flow cytometry (Rvb= 6.10 %); type: functional
[27] = system: A-431; assay: Induction of apoptosis in human A-431 cells assessed as late apoptotic cells at 20 uM incubated for 24 hrs by annexin-V/FITC and propidium iodide based staining based flow cytometry (Rvb= 3.06 %); type: functional
[28] = system: A-431; assay: Induction of apoptosis in human A-431 cells assessed as late apoptotic cells at 15 uM incubated for 24 hrs by annexin-V/FITC and propidium iodide based staining based flow cytometry (Rvb= 3.06 %); type: functional
[29] = target: Carbonic anhydrase 2 (Homo sapiens, UniProt P00918); assay: Inhibition of human carbonic anhydrase 2 assessed as inhibition constant incubated for 15 mins prior to testing by phenol red based stopped-flow CO2 hydration assay
[30] = system: A-431; assay: Induction of apoptosis in human A-431 cells assessed as viable cells at 20 uM incubated for 24 hrs by annexin-V/FITC and propidium iodide based staining based flow cytometry (Rvb= 90.70 %); type: functional; conditions: read-out: Activity
[31] = system: A-431; assay: Induction of apoptosis in human A-431 cells assessed as viable cells at 15 uM incubated for 24 hrs by annexin-V/FITC and propidium iodide based staining based flow cytometry (Rvb= 90.70 %); type: functional; conditions: read-out: Activity
[32] = system: A-431; assay: Induction of apoptosis in human A-431 cells assessed as early apoptotic cells at 5 uM incubated for 24 hrs by annexin-V/FITC and propidium iodide based staining based flow cytometry (Rvb= 6.10 %); type: functional
[33] = system: A-431; assay: Induction of apoptosis in human A-431 cells assessed as late apoptotic cells at 10 uM incubated for 24 hrs by annexin-V/FITC and propidium iodide based staining based flow cytometry (Rvb= 3.06 %); type: functional
[34] = system: A-431; assay: Induction of apoptosis in human A-431 cells assessed as late apoptotic cells at 5 uM incubated for 24 hrs by annexin-V/FITC and propidium iodide based staining based flow cytometry (Rvb= 3.06 %); type: functional
[35] = system: A-431; assay: Induction of apoptosis in human A-431 cells assessed as viable cells at 5 uM incubated for 24 hrs by annexin-V/FITC and propidium iodide based staining based flow cytometry (Rvb= 90.70 %); type: functional; conditions: read-out: Activity
[36] = system: A-431; assay: Induction of apoptosis in human A-431 cells assessed as early apoptotic cells at 15 uM incubated for 24 hrs by annexin-V/FITC and propidium iodide based staining based flow cytometry (Rvb= 6.10 %); type: functional

## NS(=O)(=O)c1cc2cc(O)ccc2oc1=O
[1]
  Ki: 0.0664 µM
[2]
  Activity: 65.75%
[3]
  growth inhibition (GI): inactive

## NS(=O)(=O)c1cc2cc([N+](=O)[O-])ccc2oc1=O
[1]
  Ki: 0.148 µM
[3]
  growth inhibition (GI): inactive

## Cc1ccc2oc(=O)c(S(N)(=O)=O)cc2c1
[1]
  Ki: 0.0474 µM
[3]
  growth inhibition (GI): inactive

## NS(=O)(=O)c1cc2cc(Br)ccc2oc1=O
[4]
  IC50: 49.2 µM
[5]
  IC50: 76.6 µM
[6]
  viability at 300 µM: 39.3%
[1]
  Ki: 0.317 µM
[7]
  IC50: 38.4 µM
[8]
  viability at 300 µM: 19.7%
[9]
  IC50: 21.5 µM
[10]
  IC50: 24.7 µM
[11]
  IC50: 42.1 µM
[3]
  growth inhibition (GI): inactive
[12]
  Activity: Non-Toxic

## NS(=O)(=O)c1cc2cc(Cl)ccc2oc1=O
[4]
  IC50: 57.8 µM
[5]
  IC50: 89.2 µM
[6]
  viability at 300 µM: 36.5%
[1]
  Ki: 0.177 µM
[7]
  IC50: 51.9 µM
[8]
  viability at 300 µM: 19.7%
[9]
  IC50: 5.87 µM
[10]
  IC50: 29.1 µM
[11]
  IC50: 45.1 µM
[3]
  growth inhibition (GI): inactive
[12]
  Activity: Non-Toxic

## NS(=O)(=O)c1cc2cccc(O)c2oc1=O
[1]
  Ki: 0.0987 µM
[8]
  viability at 300 µM: 19.7%
[2]
  Activity: 54.76%
[13]
  viability at 300 µM: 67.7%
[3]
  growth inhibition (GI): inactive

## NS(=O)(=O)c1cc2c(ccc3ccccc32)oc1=O
[14]
  Activity: 2.31%
[15]
  Activity: 18.56%
[16]
  Activity: 0.24%
[4]
  IC50: 70.1 µM
[5]
  IC50: 41.7 µM
[17]
  Activity: 0.25%
[6]
  viability at 300 µM: 23.4%
[1]
  Ki: 6.37 µM
[7]
  IC50: 9.73 µM
[18]
  Activity: 0.34%
[19]
  viability at 100 µM: 73%
[20]
  viability at 10 µM: 88.4%
[21]
  Activity: 0.48%
[22]
  Activity: 0.41%
[23]
  Activity: 9.25%
[24]
  viability at 25 µM: 78.7%
[25]
  Activity: Dose-Dependent Effect
[26]
  Activity: 15.93%
[13]
  viability at 300 µM: 67.9%
[9]
  IC50: > 350 µM
[27]
  Activity: 2.65%
[28]
  Activity: 1.7%
[29]
  Ki: > 100 µM
[30]
  viability at 20 µM: 81.2%
[10]
  IC50: 25.9 µM
[11]
  IC50: 84.5 µM
[3]
  growth inhibition (GI): inactive
[31]
  viability at 15 µM: 85.5%
[12]
  Activity: Non-Toxic
[32]
  Activity: 3.89%
[33]
  Activity: 1.99%
[34]
  Activity: 2.79%
[35]
  viability at 5 µM: 92.8%
[36]
  Activity: 12.52%

## NS(=O)(=O)c1cc2cccc(F)c2oc1=O
[1]
  Ki: 0.0411 µM
[13]
  viability at 300 µM: 57.9%
[3]
  growth inhibition (GI): inactive

## NS(=O)(=O)c1cc2ccccc2oc1=O
[1]
  Ki: 0.0651 µM
[3]
  growth inhibition (GI): inactive

Source: ChEMBL document CHEMBL4825703, “Investigation of 3-sulfamoyl coumarins against cancer-related IX and XII isoforms of human carbonic anhydrase as well as cancer cells leads to the discovery of 2-oxo-2H-benzo[h]chromene-3-sulfonamide - A new caspase-activating proapoptotic agent” (Eur J Med Chem, 2021)
